Test results from ChEMBL document CHEMBL1151159, “Antineoplastic agents. 380. Isolation and X-ray crystal structure determination of isoaaptamine from the Republic of Singapore Hymeniacidon sp. and conversion to the phosphate prodrug hystatin 1” (2004).
Converted amounts (≈) assume the structure as drawn. The source made the active and inactive calls. The calls are words filed in the database; no cut-off is given here.

Legend:
[1] = test system: P388; assay: Antineoplastic activity against mouse P388 cells; assay type: functional; settings: read-out: ED50 (the source's name)
[2] = test system: OVCAR-3; assay: Antineoplastic activity against human OVCAR-3 cells; assay type: functional; settings: read-out: ED50 (the source's name)
[3] = test system: A498; assay: Antineoplastic activity against human A498 cells; assay type: functional; settings: read-out: ED50 (the source's name)
[4] = test system: KM-20L2; assay: Antineoplastic activity against human KM20L2 cells; assay type: functional; settings: read-out: ED50 (the source's name)
[5] = test system: NCI-H460; assay: Antineoplastic activity against human NCI-H460 cells; assay type: functional; settings: read-out: ED50 (the source's name)
[6] = test system: SK-MEL-5; assay: Antineoplastic activity against human SK-MEL-5 cells; assay type: functional; settings: read-out: ED50 (the source's name)
[7] = test system: SF-295; assay: Antineoplastic activity against human SF295 cells; assay type: functional; settings: read-out: ED50 (the source's name)
[8] = test system: Micrococcus luteus; assay: Antimicrobial activity against Micrococcus luteus at 64 ug/ml by broth microdilution susceptibility assay; assay type: functional, organism-based
Method in brief: (§1)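 Bacteria tested by broth microdilution following the NCCLS standard for aerobically growing bacteria (M7-A4). MIC read as the lowest compound concentration that blocked all visible growth of the organism (optically clear wells).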

[9] = test system: Streptococcus pneumoniae; assay: Antimicrobial activity against Streptococcus pneumoniae by broth microdilution susceptibility assay; assay type: functional; method in brief: as §1
[10] = test system: Neisseria gonorrhoeae; assay: Antimicrobial activity against Neisseria gonorrhoeae by broth microdilution susceptibility assay; assay type: functional; method in brief: as §1
[11] = test system: Escherichia coli; assay: Antimicrobial activity against Escherichia coli at 64 ug/ml by broth microdilution susceptibility assay; assay type: functional, organism-based; method in brief: as §1
[12] = test system: Cryptococcus neoformans; assay: Antimicrobial activity against Cryptococcus neoformans at 64 ug/ml by broth microdilution susceptibility assay; assay type: functional, organism-based
Method in brief: (§2)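 Yeast panel (Candida albicans, Cryptococcus neoformans) tested by broth microdilution following the NCCLS reference method for yeasts (M27-A). MIC taken as the lowest compound concentration giving no visible growth (optically clear).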

[13] = test system: Enterobacter cloacae; assay: Antimicrobial activity against Enterobacter cloacae at 64 ug/ml by broth microdilution susceptibility assay; assay type: functional, organism-based; method in brief: as §1
[14] = test system: Candida albicans; assay: Antimicrobial activity against Candida albicans at 64 ug/ml by broth microdilution susceptibility assay; assay type: functional, organism-based; method in brief: as §2
[15] = test system: Enterococcus faecalis; assay: Antimicrobial activity against Enterococcus faecalis at 64 ug/ml by broth microdilution susceptibility assay; assay type: functional, organism-based; method in brief: as §1
[16] = test system: Staphylococcus aureus; assay: Antimicrobial activity against Staphylococcus aureus by broth microdilution susceptibility assay; assay type: functional; method in brief: as §1
[17] = test system: Micrococcus luteus; assay: Antimicrobial activity against Micrococcus luteus by broth microdilution susceptibility assay; assay type: functional; method in brief: as §1
[18] = test system: Cryptococcus neoformans; assay: Antimicrobial activity against Cryptococcus neoformans by broth microdilution susceptibility assay; assay type: functional; method in brief: as §2
[19] = test system: Enterococcus faecalis; assay: Antimicrobial activity against Enterococcus faecalis by broth microdilution susceptibility assay; assay type: functional; method in brief: as §1
[20] = test system: Stenotrophomonas maltophilia; assay: Antimicrobial activity against Stenotrophomonas maltophilia at 64 ug/ml by broth microdilution susceptibility assay; assay type: functional, organism-based; method in brief: as §1

EC50 [1] [µg/mL]	EC50 [2] [µg/mL]	EC50 [3] [µg/mL]	EC50 [4] [µg/mL]	EC50 [5] [µg/mL]	EC50 [6] [µg/mL]	EC50 [7] [µg/mL]	MIC [9] [µg/mL]	MIC [10] [µg/mL]	MIC [16] [µg/mL]	MIC [17] [µg/mL]	MIC [18] [µg/mL]	MIC [19] [µg/mL]	Compound	Activity [8]	Activity [11]	Activity [12]	Activity [13]	Activity [14]	Activity [15]	Activity [20]
59 (≈ 228 µM)	–	–	–	–	–	–	–	–	–	–	–	–	COC1=Cc2ccnc3ccnc(c23)C1(OC)OC	–	–	–	–	–	–	–
3.6 (≈ 15.8 µM)	4.9 (≈ 21.5 µM)	3.2 (≈ 14 µM)	3.6 (≈ 15.8 µM)	3.2 (≈ 14 µM)	4.3 (≈ 18.8 µM)	4.1 (≈ 18 µM)	–	–	–	–	–	–	COc1cc2ccnc3c2c(c1OC)NC=C3 [AAPTAMINE]	–	–	–	–	–	–	–
3	–	–	> 10	> 10	–	–	16	< 0.5	64	–	–	–	COc1cc2ccnc3c2c(c1OP(=O)([O-])[O-])N(C)C=C3.[Na+].[Na+] [HYSTATIN 1]	inactive	inactive	inactive	inactive	inactive	inactive	–
0.28 (≈ 1.23 µM)	1.2 (≈ 5.26 µM)	2.2 (≈ 9.64 µM)	2.3 (≈ 10.1 µM)	2.4 (≈ 10.5 µM)	1.6 (≈ 7.01 µM)	2.6 (≈ 11.4 µM)	8 (≈ 35 µM)	< 0.5	16 (≈ 70.1 µM)	32 (≈ 140 µM)	64 (≈ 280 µM)	32 (≈ 140 µM)	COc1cc2ccnc3c2c(c1O)N(C)C=C3 [ISOAAPTAMINE]	–	inactive	–	inactive	inactive	–	inactive

Compound	EC50 [1] [µg/mL]	EC50 [2] [µg/mL]	EC50 [3] [µg/mL]	EC50 [4] [µg/mL]	EC50 [5] [µg/mL]	EC50 [6] [µg/mL]	EC50 [7] [µg/mL]	MIC [9] [µg/mL]	MIC [10] [µg/mL]	MIC [16] [µg/mL]	MIC [17] [µg/mL]	MIC [18] [µg/mL]	MIC [19] [µg/mL]	Activity [8]	Activity [11]	Activity [12]	Activity [13]	Activity [14]	Activity [15]	Activity [20]
COC1=Cc2ccnc3ccnc(c23)C1=O [DEMETHYLOXY-AAPTAMINE]	0.31 (≈ 1.46 µM)	0.39 (≈ 1.84 µM)	4.2 (≈ 19.8 µM)	2.1 (≈ 9.9 µM)	2.3 (≈ 10.8 µM)	1 (≈ 4.71 µM)	2.8 (≈ 13.2 µM)	–	–	–	–	–	–	–	–	–	–	–	–	–
